{"source": "ChEMBL document CHEMBL4715798", "about": "“Structure-Based Optimization of Multifunctional Agonists for Opioid and Neuropeptide FF Receptors with Potent Nontolerance Forming Analgesic Activities” (J Med Chem, 2016)", "key": {"Mus musculus [1]": {"test_system": "Mus musculus", "experiment": "Antinociceptive activity in mouse at 50 pmol, […] pre-treated with 10 nmol, icv nonselective NPFF receptor antagonist RF9 by radiant heat tail-flick test", "format": "functional, organism-based"}, "[2]": {"experiment": "Half life in mouse brain membrane homogenate at 10 uM by HPLC analysis", "format": "ADME, cell membranes"}, "Mus musculus [3]": {"test_system": "Mus musculus", "experiment": "Antinociceptive activity in icv dosed mouse assessed as inhibition of phase I flinching behaviors by formalin-induced nociceptive behavioral test", "format": "functional"}, "Mus musculus [4]": {"test_system": "Mus musculus", "experiment": "Antinociceptive activity in mouse at 50 pmol, […] pre-treated with 10 nmol, icv kappa opioid receptor antagonist nor-binaltorphimine 30 mins prior to test compound dosing by radiant heat tail-flick test", "format": "functional, organism-based"}, "[5]": {"molecular_target": "T1, Neuropeptide FF receptor 2 (Homo sapiens, UniProt Q9Y5X5)", "experiment": "Agonist activity at NPFFR2 (unknown origin) expressed in HEK293-A cells assessed as reduction in forskolin-induced cAMP accumulation incubated for 30 mins by competition PKA binding assay", "format": "functional, cell-based", "details": "read-out: EC50", "how_it_was_run": "(§1)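 cAMP functional read-out in transfected cells. Log EC50 ± standard error was obtained by nonlinear regression of data from at least three independent experiments run in duplicate.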"}, "Mus musculus [6]": {"test_system": "Mus musculus", "experiment": "Antinociceptive activity in mouse model of CFA-induced chronic inflammatory pain assessed as reduction in tactile hyperalgesia at 30 pmol, icv dosed once daily for 6 days", "format": "functional, organism-based", "details": "time 6.0 day"}, "[7]": {"molecular_target": "T2, Delta-type opioid receptor (Homo sapiens, UniProt P41143)", "experiment": "Agonist activity at delta opioid receptor (unknown origin) expressed in HEK293-A cells assessed as reduction in forskolin-induced cAMP accumulation incubated for 30 mins by competition PKA binding assay relative to Tyr-D-Ala-Gly-Phe-Gln-Pro-Gln-Arg-Phe-NH2", "format": "functional, cell-based", "details": "filed as agonist", "how_it_was_run": "as §1"}, "[8]": {"molecular_target": "T3, Neuropeptide FF receptor 1 (Homo sapiens, UniProt Q9GZQ6)", "experiment": "Agonist activity at NPFFR1 (unknown origin) expressed in HEK293-A cells assessed as reduction in forskolin-induced cAMP accumulation incubated for 30 mins by competition PKA binding assay", "format": "functional, cell-based", "details": "read-out: EC50", "how_it_was_run": "as §1"}, "[9]": {"molecular_target": "T2, Delta-type opioid receptor", "experiment": "Agonist activity at delta opioid receptor (unknown origin) expressed in HEK293-A cells assessed as reduction in forskolin-induced cAMP accumulation incubated for 30 mins by competition PKA binding assay", "format": "functional, cell-based", "how_it_was_run": "as §1"}, "Mus musculus [10]": {"test_system": "Mus musculus", "experiment": "Antinociceptive activity in mouse assessed as time for peak antinociceptive effect dosed repeated icv injections for 6 days by radiant heat tail-flick test", "format": "functional", "details": "time 6 day"}, "Mus musculus [11]": {"test_system": "Mus musculus", "experiment": "Antinociceptive activity in mouse at 50 pmol, […] pre-treated with 10 nmol, icv mu opioid receptor antagonist beta-funaltrexamine 4 hrs prior to test compound dosing by radiant heat tail-flick test", "format": "functional, organism-based"}, "Mus musculus [12]": {"test_system": "Mus musculus", "experiment": "Antinociceptive activity in mouse at 50 pmol, […] pre-treated with 10 nmol, icv delta opioid receptor antagonist naltrindole 20 mins prior to test compound dosing by radiant heat tail-flick test", "format": "functional, organism-based"}, "Mus musculus [13]": {"test_system": "Mus musculus", "experiment": "Antinociceptive activity in mouse at 50 pmol, […] pre-treated with 5 nmol, icv opioid receptor antagonist naloxone 10 mins prior to test compound dosing by radiant heat tail-flick test", "format": "functional, organism-based"}, "Mus musculus [14]": {"test_system": "Mus musculus", "experiment": "Antinociceptive activity in mouse assessed as time duration of antinociceptive effect dosed repeated icv injections for 6 days by radiant heat tail-flick test", "format": "functional", "details": "time 6 day"}, "Mu-type opioid receptor [15]": {"molecular_target": "T4, Mu-type opioid receptor (Homo sapiens, UniProt P35372)", "experiment": "Agonist activity at mu opioid receptor (unknown origin) expressed in HEK293-A cells assessed as reduction in forskolin-induced cAMP accumulation incubated for 30 mins by competition PKA binding assay", "format": "functional, cell-based", "details": "read-out: EC50", "how_it_was_run": "as §1"}, "Mus musculus [16]": {"test_system": "Mus musculus", "experiment": "Antinociceptive activity in ip dosed mouse by radiant heat tail-flick test", "format": "functional"}, "[17]": {"molecular_target": "T3, Neuropeptide FF receptor 1", "experiment": "Agonist activity at NPFFR1 (unknown origin) expressed in HEK293-A cells assessed as reduction in forskolin-induced cAMP accumulation incubated for 30 mins by competition PKA binding assay relative to Tyr-D-Ala-Gly-Phe-Gln-Pro-Gln-Arg-Phe-NH2", "format": "functional, cell-based", "details": "filed as agonist", "how_it_was_run": "as §1"}, "Mus musculus [18]": {"test_system": "Mus musculus", "experiment": "Antinociceptive activity in mouse dosed repeated icv injections for 6 days by radiant heat tail-flick test", "format": "functional", "details": "time 6 day", "how_it_was_run": "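Mice received the same icv dose once daily for 6 days in the radiant heat tail-flick test. Tolerance was judged by comparing the antinociceptive response on day 1 with day 6. Values are mean ± SEM.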"}, "Mu-type opioid receptor [19]": {"molecular_target": "T4, Mu-type opioid receptor", "experiment": "Agonist activity at mu opioid receptor (unknown origin) expressed in HEK293-A cells assessed as reduction in forskolin-induced cAMP accumulation incubated for 30 mins by competition PKA binding assay relative to Tyr-D-Ala-Gly-Phe-Gln-Pro-Gln-Arg-Phe-NH2", "format": "functional, cell-based", "details": "filed as agonist", "how_it_was_run": "as §1"}, "Mus musculus [20]": {"test_system": "Mus musculus", "experiment": "Antinociceptive activity in mouse assessed as development of tolerance dosed repeated icv injections for 6 days by radiant heat tail-flick test", "format": "functional, organism-based", "details": "time 6.0 day", "how_it_was_run": "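Tail-flick test in mice. Peptide was given icv once daily for 6 days at a fixed dose. Antinociceptive responses to the same dose on day 1 and day 6 were compared to judge tolerance. Values are mean ± SEM.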"}, "[21]": {"molecular_target": "T1, Neuropeptide FF receptor 2", "experiment": "Agonist activity at NPFFR2 (unknown origin) expressed in HEK293-A cells assessed as reduction in forskolin-induced cAMP accumulation incubated for 30 mins by competition PKA binding assay relative to Tyr-D-Ala-Gly-Phe-Gln-Pro-Gln-Arg-Phe-NH2", "format": "functional, cell-based", "details": "filed as agonist", "how_it_was_run": "as §1"}, "Mus musculus [22]": {"test_system": "Mus musculus", "experiment": "Antinociceptive activity in icv dosed mouse assessed as inhibition of phase II flinching behaviors by formalin-induced nociceptive behavioral test", "format": "functional"}, "Mus musculus [23]": {"test_system": "Mus musculus", "experiment": "Antinociceptive activity in icv dosed mouse model of CFA-induced chronic inflammatory pain assessed as reduction in tactile hyperalgesia measured after 15 to 90 mins post dose", "format": "functional", "details": "time 15-90 min"}, "[24]": {"experiment": "Toxicity in mouse assessed as latency to fall off the rod at 200 pmol, icv measured after 10 to 30 mins by rotarod test", "details": "in vivo, icv_or_intrathecal, time 10-30 min"}, "[25]": {"molecular_target": "Kappa-type opioid receptor (Homo sapiens, UniProt P41145)", "experiment": "Agonist activity at kappa opioid receptor (unknown origin) expressed in HEK293-A cells assessed as reduction in forskolin-induced cAMP accumulation incubated for 30 mins by competition PKA binding assay", "format": "functional, cell-based", "how_it_was_run": "as §1"}, "[26]": {"experiment": "Toxicity in mouse assessed as latency to fall off the rod at 30 mg/kg, ip measured after 10 to 30 mins by rotarod test", "format": "organism-based", "details": "in vivo, time 10-30 min"}}, "note": "pEC50: −log10 of the molar value. Calls of active or inactive are those of the source. The calls are words filed in the database; no cut-off is given here. Non-standard residues stand in square brackets, D forms with d. Residues, ends and D or L forms follow the SMILES beside them. NMeF = CN[C@@H](Cc1ccccc1)C(=O)O"}
{"smiles": "C[C@@H](NC(=O)[C@@H](N)Cc1ccc(O)cc1)C(=O)NCC(=O)N(C)[C@@H](Cc1ccccc1)C(=O)NCC(=O)N1CCC[C@H]1C(=O)N[C@@H](CCC(N)=O)C(=O)N[C@@H](CCCNC(=N)N)C(=O)N[C@@H](Cc1ccccc1)C(N)=O", "note": "(H-Y[dA]G[NMeF]GPQRF-NH2)", "values": [{"measurement": "Activity", "setting": "Mus musculus [1]", "result": "Active"}, {"measurement": "half-life at 10 µM", "setting": "[2]", "result": 1.44, "unit": "h"}, {"measurement": "Activity", "setting": "Mus musculus [3]", "result": "Dose-dependent effect"}, {"measurement": "ED50", "setting": "Mus musculus [3]", "result": 18.8, "unit": "pmol"}, {"measurement": "Activity", "setting": "Mus musculus [4]", "result": "Active"}, {"measurement": "pEC50", "setting": "[5]", "result": 6.51}, {"measurement": "Activity", "setting": "Mus musculus [6]", "result": "Active"}, {"measurement": "Emax", "setting": "[7]", "result": 85.4, "unit": "%"}, {"measurement": "pEC50", "setting": "[8]", "result": 6.01}, {"measurement": "pEC50", "setting": "[9]", "result": 6.24}, {"measurement": "Time", "setting": "Mus musculus [10]", "result": 20, "unit": "min"}, {"measurement": "Activity", "setting": "Mus musculus [11]", "result": "Active"}, {"measurement": "Activity", "setting": "Mus musculus [12]", "result": "inactive"}, {"measurement": "Activity", "setting": "Mus musculus [13]", "result": "inactive"}, {"measurement": "Time", "setting": "Mus musculus [14]", "result": ">60", "unit": "min"}, {"measurement": "pEC50", "setting": "Mu-type opioid receptor [15]", "result": 7.41}, {"measurement": "Activity", "setting": "Mus musculus [16]", "result": "Dose-dependent effect"}, {"measurement": "ED50", "setting": "Mus musculus [16]", "result": 26.6, "unit": "mg/kg"}, {"measurement": "Emax", "setting": "[17]", "result": 69.8, "unit": "%"}, {"measurement": "ED50", "setting": "Mus musculus [18]", "result": 0.0163, "unit": "nmol"}, {"measurement": "Emax", "setting": "Mu-type opioid receptor [19]", "result": 81.6, "unit": "%"}, {"measurement": "Activity", "setting": "Mus musculus [20]", "result": "Active"}, {"measurement": "Emax", "setting": "[21]", "result": 73.3, "unit": "%"}, {"measurement": "Activity", "setting": "Mus musculus [22]", "result": "Dose-dependent effect"}, {"measurement": "ED50", "setting": "Mus musculus [22]", "result": 103.4, "unit": "pmol"}, {"measurement": "Activity", "setting": "Mus musculus [23]", "result": "Dose-dependent effect"}, {"measurement": "ED50", "setting": "Mus musculus [23]", "result": 3.92, "unit": "pmol"}, {"measurement": "Activity", "setting": "[24]", "result": "Non-Toxic"}, {"measurement": "pEC50", "setting": "[25]", "result": 5.83}, {"measurement": "Activity", "setting": "[26]", "result": "Non-Toxic"}]}
